Source: PubChem BioAssay (several laboratories)
Shown are actives, neighbours in structure and some others; about 3% of the full set was active somewhere.
MEKK3 PB1 HTS – raises or lowers MEK5 binding to the human MEKK3 PB1 domain; AID 1529; binding response (% of control), % at 10 µM; bead-based flow cytometry, Alexa488-MEK5 binding to MEKK3; actives lie on both sides; 0 = blocked by unlabeled MEK5, 100 = vehicle; Q99759; 1.4% of 290,000 active;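 active means binding response more than 3 SD above or below the average of its plate-row segment, actives on both sides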;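 further: Alexa488 bead fluorescence after subtracting the streptavidin-only scavenger bead signal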
UCH37 inh – inhibitors of human deubiquitinating enzyme UCH37; Q9Y5K5; purified proteasome/UCH37, Ub-AMC cleavage fluorescence; inhibition, % (test concentration not listed); 0.33% of 330,000 active; AID 588478;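 active means mean inhibition over replicate wells above about 20%, limit read from the data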;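 further: 0% = compound-free wells with enzyme and 100% = wells lacking proteasome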
Target sequence (Q9Y5K5 whole entry, looked up): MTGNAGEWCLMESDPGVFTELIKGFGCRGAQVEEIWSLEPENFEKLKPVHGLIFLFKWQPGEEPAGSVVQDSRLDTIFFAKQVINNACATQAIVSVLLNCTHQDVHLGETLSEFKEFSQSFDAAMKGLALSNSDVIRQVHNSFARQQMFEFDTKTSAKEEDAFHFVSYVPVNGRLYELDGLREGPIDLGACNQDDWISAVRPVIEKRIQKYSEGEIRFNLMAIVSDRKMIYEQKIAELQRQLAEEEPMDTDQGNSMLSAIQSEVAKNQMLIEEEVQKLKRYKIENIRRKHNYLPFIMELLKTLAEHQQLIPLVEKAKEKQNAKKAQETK
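system = Proteasome-associated human UCH37 deubiquitinase | amount = 0.15 nM proteasome as dispensed | medium = pH 7.4 Tris-HCl (50 mM) with ovalbumin, ATP-MgCl2, DTT | incubation = 30 min preincubation with enzyme, 25 min cleavage at room temperature | detection = AMC fluorescence 355/460 nm | read-out basis = percent inhibition | controls = no-proteasome and no-compound wells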
MEKK2wt PB1 HTS – raises or lowers MEK5 binding to wildtype human MEKK2 PB1 domain; Q9Y2U5; bead flow cytometry, Alexa488-MEK5 binding to MEKK2 WT; actives lie on both sides; binding response (% of control), % at 10 µM; 1.1% of 290,000 active; in the data active means binding response below about 67% or above about 130%
UBC13 inh – blocks human UBC13 polyubiquitin chain formation | inhibition, % at 20 µM | P61088 | TR-FRET | 0.47% of 330,000 active; in the data active means inhibition above about 45%, passing the limit was not always enough
Target sequence (P61088 whole entry, looked up): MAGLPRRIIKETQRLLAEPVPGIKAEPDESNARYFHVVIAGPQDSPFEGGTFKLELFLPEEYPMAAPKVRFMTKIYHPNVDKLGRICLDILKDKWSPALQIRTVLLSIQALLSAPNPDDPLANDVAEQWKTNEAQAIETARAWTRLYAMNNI
MEKK2 mut-MEK5 – signal of MEK5 binding to mutant human MEKK2 PB1 domain. bead flow cytometry, Alexa488-MEK5 binding to MEKK2 mutant. percent response, % at 10 µM. 0.35% of 290,000 active. AID 1530; in the data active means percent response above about 24%, passing the limit was not always enough
Apaf-1 inh – blocks human Apaf-1 apoptosome activity. O14727. reconstituted apoptosome caspase-3 activity, DEVD-Rh110 fluorescence. inhibition, % at 20 µM. 0.71% of 330,000 active. AID 489030; active means inhibition of at least 40% at 20 µM;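 further: plate controls were DMSO wells for no effect and DEVD-CHO caspase inhibitor wells for full effect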
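Material: reconstituted apoptosome with Apaf-1, cytochrome c, caspase-9, procaspase-3, dATP. Technique: Rh110 fluorescence intensity. Buffer or medium: pH 7.5 Hepes buffer with CHAPS, BSA, DTT. Times: 30 min plus 50 min, RT.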
The depositor's hits bear a star; i = inactive; nt = no result given; + = active, no number; [ ] = dose if it differs, or a comment.

SMILES	MEKK3 PB1 HTS	UCH37 inh	MEKK2wt PB1 HTS	UBC13 inh	MEKK2 mut-MEK5	Apaf-1 inh
CC1=Nc2ccccc2/C1=C\c1nc(-c2ccccc2)oc1O	95	5	4.0*	-42	6	19
O=C(Nc1ccc(N2CCOCC2)c(Cl)c1)c1cc2ccccc2o1	96	-6	93	16	10	18
CCc1ccc(Nc2ccc3nonc3c2[N+](=O)[O-])cc1	nt	2	nt	-4	nt	-15
CC1(c2nnc(Cc3ccccc3)o2)CC(c2ccc(Cl)cc2)=NO1 (centres undefined)	104	28*	101	1	3	2
O=C(COC(=O)C1CCC(=O)N1)Nc1ccc(Oc2ccccc2)cc1 (centres undefined)	99	-4	101	-11	-1	3
COc1ccc(Cl)cc1NC(=O)C[n+]1ccccc1	105	4	108	8	3	-8
Nc1nc(-c2cccnc2)nn1C(=O)c1ccc(Cl)cc1	96	0	-3.0*	nt	2	nt
CCC1CCCCN1CCCNC(=O)c1ccc2c(c1)N(Cc1ccc(F)cc1)C(=O)c1ccccc1S2=O (centres undefined)	107	4	147*	9	10	23
Cc1ccccc1C(=O)Nc1ccc(C(=O)N/N=C/c2ccc(O)cc2)cc1	92	nt	59*[inhibitor]	-7	-22	0
O=C(O)c1cccnc1Sc1ccccc1Cl	97	1	29*	3	9	-3
Cc1cc(Nc2ccc(C)c(C)c2)c2ccccc2n1	91	9	106	-3	4	13
O=C(Nc1ccc(OC(F)(F)F)cc1)Nc1cccc([N+](=O)[O-])c1	109	31*	119	4	23	18
COC(=O)c1sc(-c2cccs2)cc1N	119	-12	106	-1	10	-11
O=C(CC1SC(=Nc2ccccc2)N(CCCCO)C1=O)NCc1ccccc1 (centres undefined)	100	26*	102	11	-1	7
CC(C)c1ccc(S(=O)(=O)/N=C2/C=CC(=O)c3ccccc32)cc1	104	nt	101	-69	3	72*
COc1ccc2nc(C)cc(NCc3cccc(C(F)(F)F)c3)c2c1	104	-18	154*	9	16	4
CN1/C(=C\C=C2/SC(=S)N(CC(=O)O)C2=O)C(C)(C)c2ccccc21	145*	17	805*	-315	880*	21
CCc1cc(C(=O)N=Nc2c(O)[nH]c3ccc([N+](=O)[O-])cc23)c2ccccc2n1	101	11	102	-32	-1	17
COC(=O)c1[nH]c2ccc(C)cc2c1NC(=O)CN1CCCc2ccccc21	92	-4	-9.0*	0	15	30
Brc1ccccc1OCCOCCOc1cccc2cccnc12	96	2	95	-2	-4	13
CCOC(=O)C1=C(C)NC2=C(C(=O)C(C(=O)OC)C(C)C2)C1c1ccc(OC)c(O)c1 (centres undefined)	96	-2	90	-4	-5	-7
CCN(CC)C(=O)C(C)OC(=O)COc1ccc(Cl)cc1Cl (centres undefined)	100	0	98	7	-1	-5
O=C(COC(=O)C1CC(=O)N(c2ccc3c(c2)OCCO3)C1)NC1CCCc2ccccc21 (centres undefined)	101	22*	100	-1	0	16
CCN(CC)CCC(c1cc(OC)c(OC)c(OC)c1)c1c(OC)cc(OC)c2c(C)cc(=O)oc12 (centres undefined)	96	-1	104	10	2	9
O=C1c2ccccc2C(Nc2ccccc2)N1c1cccnc1 (centres undefined)	100	2	102	3	6	1
SMILES	MEKK3 PB1 HTS	UCH37 inh	MEKK2wt PB1 HTS	UBC13 inh	MEKK2 mut-MEK5	Apaf-1 inh
CCC(=NNc1cccc(Cl)c1)c1cnnc(SC)n1	nt	1	nt	nt	nt	nt
CCc1ccc2nc3sc(C(=O)N4CCc5ccccc54)c(N)c3cc2c1	103	nt	87	-22	59*	10
Cc1ccc(Nc2ccc(C(N)=O)cc2[N+](=O)[O-])cc1C	106	26*	101	-34	3	-1
Cc1nn(CC(=O)OCC(=O)Nc2c(C(C)C)cccc2C(C)C)c(C)c1[N+](=O)[O-]	104	2	100	10	-1	2
C=CCn1c(SCc2csc(-c3ccc(C)cc3)n2)nnc1-c1ccccc1OC	92	4	102	7	1	11
CN(C)S(=O)(=O)N1CCC(Oc2cccc(C(=O)NCCC3=CCCCC3)c2)CC1	99	22*	98	-6	-4	27
COc1ccc(C2=NOC(C)(c3nnc(Cc4ccccc4)o3)C2)cc1 (centres undefined)	100	29*	102	-3	0	-4
O=c1[nH][nH]c2c(N=Cc3ccccc3O)ccc(F)c12	57*[inhibitor]	14	58*[inhibitor]	nt	-14	nt
O=C1C(Cl)=C(NCCc2ccccc2)C(=O)N1CCc1ccccc1	101	-50	102	-4	1	-20
CCCN(CCC)CCCNC(=S)Nc1ccc2nc(N3CCCC3)cc(C)c2c1	106	-35	156*	9	43	-3
CCOC(=O)NNc1ccc2nonc2c1[N+](=O)[O-]	92	nt	92	-82	-17	96*
Cc1ccc(OC(C)C(=O)OCC(=O)Nc2sccc2C(N)=O)cc1 (centres undefined)	nt	6	nt	18	nt	-3
COC1=CC(=Cc2c(N)n3nc(CC(=O)N4CCCCC4)sc3nc2=O)C=C(OC)C1=O	82*[inhibitor]	nt	70*[inhibitor]	-121	-14	4
Cc1csc(N)n1	87	21*	98	-6	2	0
O=S(=O)(Nc1ccc(N2CCOCC2)cc1)c1cccs1	92	nt	95	5	0	-6
Cc1ccc(N=Cc2sc(O)c3ccccc23)cc1	109	-6	99	-28	1	22
Cc1ccc(C(=O)N/C(=C\c2ccc(-c3ccccc3[N+](=O)[O-])o2)C(=O)NCCCN2CCOCC2)cc1	103	18	112	-23	8	65*
O=C(CNC(=O)c1ccc(S(=O)(=O)N2CCCC2)cc1)NN=Cc1c(Cl)cccc1Cl	nt	2	nt	nt	nt	nt
CCN(CC)c1ccc(/C=C2/C(=O)N(c3ccc([N+](=O)[O-])cc3)N=C2N2CCOCC2)cc1	nt	nt	nt	-96	nt	56*
O=C(NN=C1c2ccccc2-c2ccccc21)c1ccccc1	nt	3	nt	8	nt	-2
O=C(C[n+]1ccc(C(=O)c2ccccc2)cc1)Nc1ccccc1OC(F)F	nt	4	nt	10	nt	4
